The source of these data is ChEMBL document CHEMBL1140057, “Design, synthesis, and evaluation of novel organophosphorus inhibitors of bacterial ureases” (J Med Chem, 2008).

Test [1] is described as follows: Inhibition of Bacillus pasteurii CCM 2056 urease by steady state kinetic study. More on the design: species or system Sporosarcina pasteurii. In outline:
(§1)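 Assay at 30 °C in 3 mM phosphate pH 7.0 with 2-100 mM urea. Ammonia read by Berthelot indophenol at 650 nm. Enzyme-inhibitor preincubated 30 min before urea, or diluted 30-fold from a concentrated mix. Ki* from linear regression, triplicates.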

The nature of test [2]: Inhibition of Proteus vulgaris CCM 1956 urease by steady state kinetic study. The method in brief:
as §1

The next test has as its target Urease (Helicobacter pylori, UniProt Q0PXQ5). As to the kind of experiment: Inhibition of Helicobacter pylori urease.
Test [3] in a line: Inhibition of Klebsiella aerogenes urease.

Sequence of Urease (Q0PXQ5 whole entry): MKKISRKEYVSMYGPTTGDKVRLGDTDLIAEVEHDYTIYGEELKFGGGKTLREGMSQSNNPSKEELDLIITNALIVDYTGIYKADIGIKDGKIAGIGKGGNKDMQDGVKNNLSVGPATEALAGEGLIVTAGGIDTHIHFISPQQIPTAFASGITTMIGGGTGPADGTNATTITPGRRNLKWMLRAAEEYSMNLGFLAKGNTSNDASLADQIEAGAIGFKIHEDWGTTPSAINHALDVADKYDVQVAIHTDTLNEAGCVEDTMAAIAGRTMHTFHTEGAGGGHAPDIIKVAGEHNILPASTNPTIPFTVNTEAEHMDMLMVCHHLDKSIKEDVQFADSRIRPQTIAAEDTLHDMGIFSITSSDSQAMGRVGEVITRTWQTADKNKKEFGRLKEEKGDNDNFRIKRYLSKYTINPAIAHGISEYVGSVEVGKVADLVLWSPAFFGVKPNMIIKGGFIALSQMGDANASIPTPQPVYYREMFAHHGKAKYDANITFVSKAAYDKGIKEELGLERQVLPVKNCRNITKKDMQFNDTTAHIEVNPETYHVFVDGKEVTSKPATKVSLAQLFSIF

Take `CP(=O)(O)CNC(=O)[C@@H](N)CO`: the IC50 (as a rule, the midpoint of a concentration-inhibition curve) came to 150 µM in test [1] and 342 µM in test [2]. In addition, the Ki (in general, a dissociation constant, usually derived from enzyme kinetics or from competition with a known ligand) was found to be 37 µM in test [1] and 41 µM in test [2].

As for `CP(=O)(O)CNC(=O)[C@@H](N)Cc1ccccc1`, the IC50 in test [1] stood at 600 µM; in test [2], 754 µM. For the same molecule, the results for the Ki in test [1] and in test [2] were 215 µM and 176 µM, respectively.

Take `CP(O)(=S)CNC(=O)OCc1ccccc1` (configuration not stated): in test [1], 112 µM corresponded to half-maximal inhibition (IC50) and the Ki was 17.5 µM. In test [2], the IC50 came to 158 µM and the affinity corresponds to a Ki of 14 µM.

`CC(C)[C@H](N)C(=O)NCP(C)(=O)O`: in test [1], the IC50 worked out at 485 µM and the Ki amounted to 120 µM. In test [2], this molecule gave an IC50 of 617 µM and a Ki of 208 µM.

Regarding `CP(=O)(O)CNC(=O)[C@@H](N)COCc1ccccc1`, in test [1], it took 80 µM to reach half-maximal inhibition (IC50) and the Ki came out at 25 µM. In test [2], this molecule came in with an IC50 of 183 µM and a Ki of 32.6 µM.

In test [1], `CP(=O)(O)CNC(=O)OCc1ccccc1` returned an IC50 of 123 µM and a Ki of 43 µM. In test [2], this molecule registered an IC50 of 319 µM and a Ki of 65 µM.

`CP(O)(=S)CNC(=O)CNC(=O)OCc1ccccc1` (configuration not stated): the figures for the IC50 in test [1] and in test [2] were 1.8 µM and 3.1 µM, respectively. Moreover, the inhibition constant (Ki) in test [1] came to 0.17 µM; in test [2] it was 0.45 µM.

`NCC(=O)NCC(=O)NO` yielded an IC50 against Urease of 0.79 µM.

In the case of `CP(=O)(O)CNC(=O)CN`, the values for the IC50 in test [1] and in test [2] were 60 µM and 86 µM, respectively. Moreover, the Ki in test [1] is 21 µM; in test [2], 30 µM.

In test [1], `CP(=O)(O)CNC(=O)CNC(=O)OCc1ccccc1` had an IC50 of 450 µM and a Ki of 135 µM. In test [2], the IC50 amounted to 640 µM and the Ki stood at 178 µM.

The molecule `CC(=O)NO` [ACETOHYDROXAMIC ACID] showed a Ki in test [3] of 2.6 µM.

In test [1], `CP(=O)(O)CN` [AMINOMETHYL(METHYL)PHOSPHINIC ACID] displayed an IC50 of 1100 µM and a Ki of 340 µM. In test [2], this molecule registered an IC50 of 2530 µM and a Ki of 425 µM.

In test [1], `CNCP(C)(=O)O` [METHYL((METHYLAMINO)METHYL)PHOSPHINIC ACID] displayed an IC50 of 60 µM and a Ki of 18 µM. In test [2], this molecule showed an IC50 of 153 µM and a Ki of 27 µM.

Molecule `NP(N)(=O)Oc1ccccc1` [PHENYL PHOSPHORDIAMIDATE] gave a Ki in test [1] of 0.0006 µM.
